Active and inactive are the calls of the source. No cut-off for these calls is given here.
Columns and labels:
[1] = target: TLR2/TLR6 (Mus musculus) (UniProt Q9QUN7+Q9EPW9); test: Inhibition of TLR2/6-mediated NFkappaB p65 activation in BLP-stimulated BALB/c mouse BMDM at 5 ug/ml preincubated for 18 hrs followed by BLP challenge measured after 1 hr by TransAM ELISA; assay type: protein-complex assay
Procedure, shortened: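 Bone marrow macrophages (4 × 10^6/well) had their medium changed after 24 h, were pretreated with compounds at 5 μg/mL for 18 h, then stimulated for 1 h with 100 ng/mL LPS, 10 ng/mL BLP or 1 μM CpG. Activated NFκB p65 in nuclear extracts was measured by TransAM ELISA in duplicate.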

[2] = test system: Mus musculus; test: Antiinflammatory activity in DBA/1 mouse collagen-induced arthritis model assessed as reduction in number of gammadelta+ T cells at 50 ug/kg, sc administered 2 days prior to collagen challenge continued till day 21 post collagen challenge; assay type: functional, organism-based; details: T-cell
Procedure, shortened: (§1)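 Dosing was 1 μg/dose or PBS given subcutaneously on days −2, 0 and 21 of CIA. Total, CD4+, CD8+ and γδ T cell numbers in draining lymph nodes were counted by flow cytometry for each mouse. Naive mice not exposed to collagen served as a further control (naive n = 7; PBS and treated n = 13).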

[3] = target: T1, Toll-like receptor 4 (Mus musculus) (UniProt Q9QUK6); test: Inhibition of TLR4 in C57BL/6 mouse BMDC assessed as reduction of LPS-induced IL-23 production at 5 ug/mL preincubated for 2 hrs prior to LPS challenge measured after 24 hrs by ELISA
T1 sequence (whole entry): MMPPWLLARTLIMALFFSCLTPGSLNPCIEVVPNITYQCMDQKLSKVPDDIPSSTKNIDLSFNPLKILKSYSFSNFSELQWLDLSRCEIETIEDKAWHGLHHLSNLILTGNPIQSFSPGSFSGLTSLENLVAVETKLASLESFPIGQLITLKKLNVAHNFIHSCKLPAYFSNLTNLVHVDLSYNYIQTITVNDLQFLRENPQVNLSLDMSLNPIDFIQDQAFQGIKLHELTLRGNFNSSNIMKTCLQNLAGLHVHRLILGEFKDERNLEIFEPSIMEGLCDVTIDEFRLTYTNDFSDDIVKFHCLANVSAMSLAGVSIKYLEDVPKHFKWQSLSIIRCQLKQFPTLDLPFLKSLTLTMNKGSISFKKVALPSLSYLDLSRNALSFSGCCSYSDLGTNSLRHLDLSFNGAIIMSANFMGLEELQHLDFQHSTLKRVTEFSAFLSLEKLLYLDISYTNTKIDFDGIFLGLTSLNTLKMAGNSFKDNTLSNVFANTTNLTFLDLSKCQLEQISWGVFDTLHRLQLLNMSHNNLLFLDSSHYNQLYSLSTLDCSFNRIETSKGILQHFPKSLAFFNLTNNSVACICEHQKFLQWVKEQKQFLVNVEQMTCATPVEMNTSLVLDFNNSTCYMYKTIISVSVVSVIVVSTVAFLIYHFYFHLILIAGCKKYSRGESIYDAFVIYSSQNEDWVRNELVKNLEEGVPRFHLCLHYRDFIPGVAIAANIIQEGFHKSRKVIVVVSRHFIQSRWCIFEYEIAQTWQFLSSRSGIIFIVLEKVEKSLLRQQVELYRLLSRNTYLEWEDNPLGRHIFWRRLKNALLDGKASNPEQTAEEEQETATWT
Procedure, shortened: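 C57BL/6 bone marrow DCs were generated in complete RPMI with 10 ng/mL GM-CSF. They were preincubated ± compound at 5 μg/mL for 2 h, then stimulated with LPS for 24 h. TNF-α, IL-6 and IL-23 in conditioned medium were measured by ELISA. Values are means of triplicates ± SEM pooled from 4 experiments.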

[4] = test system: Mus musculus; test: (§2) Antiinflammatory activity in DBA/1 mouse collagen-induced arthritis model assessed as reduction in number of PMA/ionomycin-stimulated CD8+ T cells expressing IFNgamma at 50 ug/kg, sc administered 2 days prior to collagen challenge continued till day 21 post collagen challenge by flow cytometric analysis relative to control; assay type: functional, organism-based; details: T-cell
Procedure, shortened: (§3)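 CIA mice given test agent (1 μg/dose) or PBS subcutaneously on days −2, 0 and 21. Draining lymph node cells (10^6/mL) in complete RPMI were stimulated ± 50 ng/mL PMA plus 500 ng/mL ionomycin, with 10 μg/mL brefeldin A for 5 h at 37 °C. Cells were surface-stained for CD4, CD8 and γδ, fixed and permeabilized, then stained for intracellular IFNγ and IL-17A. Gating used isotype controls. Cell numbers per individual mouse; naive n = 7, treated groups n = 13.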

[5] = test system: Mus musculus; test: Antiinflammatory activity in DBA/1 mouse collagen-induced arthritis model assessed as reduction of hind paw width at 50 ug/kg, sc administered 2 days prior to collagen challenge continued till day 21 post collagen challenge; assay type: functional, organism-based
Procedure, shortened: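 Collagen-induced arthritis mice were dosed subcutaneously (1 μg/dose) or given PBS on days −2, 0 and 21. Arthritis was scored clinically and hind paw width measured. Incidence was the % of mice with severity score ≥2 (cumulative) or ≥4 (high score). Results are mean ± SEM. Scores n = 13 per group, pooled from two experiments; paw width n = 7, from a single experiment.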

[6] = species: Mus musculus; test: Inhibition of TLR4/IL-1R in BALB/c mouse BMDM assessed as downregulation of LPS-stimulated MyD88 protein expression at 5 ug/mL after 20 hrs by Western blotting analysis relative to control
Procedure, shortened: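 Bone marrow macrophages were treated 20 h with medium, compound (1 or 5 μg/mL) or LPS (100 ng/mL) and lysed in modified RIPA buffer. Protein (30 μg) was separated on Bis-Tris gels, and MyD88 and GAPDH were detected by Western blot with ECL. Densitometric MyD88:GAPDH ratio was normalized to the RPMI value, from six analyses.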

[7] = test system: Mus musculus; test: Antiinflammatory activity in DBA/1 mouse collagen-induced arthritis model assessed as reduction in number of CD4+ T cells at 50 ug/kg, sc administered 2 days prior to collagen challenge continued till day 21 post collagen challenge; assay type: functional, organism-based; details: T-cell; procedure, shortened: as §1
[8] = test system: Mus musculus; test: as §2, with “effect on” for “reduction in”, “gammadelta+” for “CD8+”; assay type: functional, organism-based; details: T-cell
[9] = test system: Mus musculus; test: Antiinflammatory activity in DBA/1 mouse assessed as reduction in number of PMA/ionomycin-stimulated gammadelta+ T cells expressing IL-17 at 50 ug/kg, sc administered 2 days prior to collagen challenge continued till day 21 post collagen challenge by flow cytometric analysis relative to control; assay type: functional, organism-based; details: T-cell; procedure, shortened: as §3
[10] = test system: Mus musculus; test: as §2, with “CD4+” for “CD8+”; assay type: functional, organism-based; details: T-cell; procedure, shortened: as §3
[11] = Cytotoxicity against LPS-stimulated BALB/c mouse BMDM assessed as loss of cell viability at 5 ug/mL preincubated for 18 hrs followed by LPS challenge measured after 24 hrs by 7-AAD staining-based flow cytometric analysis
Procedure, shortened: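 BALB/c bone marrow macrophages (2 × 10^5/well) were rested 24 h in complete RPMI, then given 5 μg/mL compound for 18 h. Cells were stained with 7-AAD for 10 min on ice and the dead fraction read by flow cytometry. One experiment is representative of two.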

SMILES: CN(C)CCS(=O)(=O)Cc1ccc(Br)cc1
- inhibition [1]: Active
- Activity [2]: Active
- inhibition [3]: Active
- Activity [4]: Active
- Activity [5]: Active
- fold change (FC) [6]: 0.736
- Activity [7]: Active
- Activity [8]: inactive
- Activity [9]: Active
- Activity [10]: Active
- Activity [11]: Non-toxic

Reference: ChEMBL document CHEMBL3108700, “Designing anti-inflammatory drugs from parasitic worms: a synthetic small molecule analogue of the Acanthocheilonema viteae product ES-62 prevents development of collagen-induced arthritis” (J Med Chem, 2013)
